Data on 25 compounds can be found in ChEMBL document CHEMBL3098070, “Rational design, synthesis and antitubercular evaluation of novel 2-(trifluoromethyl)phenothiazine-[1,2,3]triazole hybrids” (Bioorg Med Chem Lett, 2014).

Converted amounts (≈) assume the structure as drawn.

Series [1] has as its system Mycobacterium tuberculosis. As to the kind of experiment: Antimycobacterial activity against Mycobacterium tuberculosis H37Rv ATCC 27294 assessed as parasite growth inhibition after 28 days by agar dilution method. It counts as functional. To be noted: H37Rv ATCC 27294, 672 h. Summed up:
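Agar dilution in Middlebrook 7H11 with OADC; two-fold dilutions 50.0 to 0.4 µg/mL. Inoculum from fresh 7H11 slants, adjusted to 1 mg/mL wet weight in 0.05% Tween 80 saline, diluted 10-2 to 107 cfu/mL; 5 µL spotted per tube. Incubated 37 °C, read at 28 days. MIC = lowest concentration giving complete growth inhibition; triplicates.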
In general terms: Agar dilution tests growth on a series of plates holding different concentrations.

Series [2] can be described thus: Selectivity index, ratio of cytotoxicity for HEK293T cells to MIC for Mycobacterium tuberculosis H37Rv. It counts as toxicity, cell-based, HEK-293T. The settings on record: human, read-out: Selectivity Index.
A short description of series [3]: Cytotoxicity against HEK293T cells at 50 ug/ml after 72 hrs by MTT assay. It is filed as cell-based, HEK-293T. The settings on record: human, read-out: INH. An outline of the steps: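 HEK-293T human embryonic kidney cells exposed to compound at 50 µg/mL for 72 h; viability by cellular MTT conversion to formazan (non-radioactive cell proliferation kit); reported as percentage inhibition of cells.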
On the technique in general: Tetrazolium dyes change colour on reduction, which living cells bring about.

In the case of `O=C(Cn1cc(-c2ccsc2)nn1)N1c2ccccc2Sc2ccc(C(F)(F)F)cc21`, the minimum inhibitory concentration (MIC) in series [1] came out at 25 mg/L (≈ 54.5 µM).

In the case of `CCCCCCc1cn(CC(=O)N2c3ccccc3Sc3ccc(C(F)(F)F)cc32)nn1`, the selectivity ratio in series [2] is over 10. The cytotoxicity at 72 h, 50 ug/ml in series [3] was found to be 25.6%. For the same compound, the MIC in series [1] amounted to 6.25 mg/L (≈ 13.6 µM). In the case of `O=C(Cn1cc(CCCO)nn1)N1c2ccccc2Sc2ccc(C(F)(F)F)cc21`, the MIC in series [1] stood at 12.5 mg/L (≈ 28.8 µM). Same read-out and setting: to `O=C(Cn1cc(CCc2ccccc2)nn1)N1c2ccccc2Sc2ccc(C(F)(F)F)cc21` belongs 25 mg/L (≈ 52 µM); to `O=C(Cn1cc(C2(O)CCCC2)nn1)N1c2ccccc2Sc2ccc(C(F)(F)F)cc21`, 12.5 mg/L (≈ 27.1 µM).

For `O=C(Cn1cc(C2(O)CCCCC2)nn1)N1c2ccccc2Sc2ccc(C(F)(F)F)cc21`, in series [1], the MIC worked out at 25 mg/L (≈ 52.7 µM).

Take `O=C(Cn1cc(-c2ccccc2)nn1)N1c2ccccc2Sc2ccc(C(F)(F)F)cc21`: in series [1], the MIC was found to be 12.5 mg/L (≈ 27.6 µM). As to `Cc1cccc(-c2cn(CC(=O)N3c4ccccc4Sc4ccc(C(F)(F)F)cc43)nn2)c1`, the minimum inhibitory concentration (MIC) in series [1] is 25 mg/L (≈ 53.6 µM). With `Cc1ccc(-c2cn(CC(=O)N3c4ccccc4Sc4ccc(C(F)(F)F)cc43)nn2)cc1`, the minimal inhibitory concentration (MIC) in series [1] was 25 mg/L (≈ 53.6 µM). Take `CC(C)(C)c1ccc(-c2cn(CC(=O)N3c4ccccc4Sc4ccc(C(F)(F)F)cc43)nn2)cc1`: the MIC in series [1] was 25 mg/L (≈ 49.2 µM).

Consider `COc1cccc(-c2cn(CC(=O)N3c4ccccc4Sc4ccc(C(F)(F)F)cc43)nn2)c1`, for which, in series [2], the selectivity ratio was over 10. In addition, the cytotoxicity at 72 h, 50 ug/ml in series [3] came to 34.6%. Further, the MIC in series [1] was determined as 6.25 mg/L (≈ 13 µM). Take `COc1ccc(-c2cn(CC(=O)N3c4ccccc4Sc4ccc(C(F)(F)F)cc43)nn2)c(C)c1`: the MIC in series [1] came to 12.5 mg/L (≈ 25.2 µM). `O=C(Cn1cc(-c2ccc([N+](=O)[O-])cc2)nn1)N1c2ccccc2Sc2ccc(C(F)(F)F)cc21`: the MIC in series [1] was 25 mg/L (≈ 50.3 µM). For `O=C(Cn1cc(-c2ccc(F)cc2F)nn1)N1c2ccccc2Sc2ccc(C(F)(F)F)cc21`, the selectivity ratio in series [2] is over 10. The cytotoxicity at 72 h, 50 ug/ml in series [3] is 30.6%. Also, the MIC in series [1] amounted to 6.25 mg/L (≈ 12.8 µM). With `O=C(Cn1cc(-c2ccc(Cl)c(Cl)c2)nn1)N1c2ccccc2Sc2ccc(C(F)(F)F)cc21`, the MIC in series [1] was at most 25 mg/L. In the case of `CCCCCc1ccc(-c2cn(CC(=O)N3c4ccccc4Sc4ccc(C(F)(F)F)cc43)nn2)cc1`, in series [1], the minimum inhibitory concentration (MIC) was at most 25 mg/L. `O=C(Cn1cc(-c2ccc(-c3ccccc3)cc2)nn1)N1c2ccccc2Sc2ccc(C(F)(F)F)cc21`: the MIC in series [1] was 25 mg/L (≈ 47.3 µM). In the case of `CC(=O)c1ccc(C)cc1OCc1cn(CC(=O)N2c3ccccc3Sc3ccc(C(F)(F)F)cc32)nn1`, the MIC in series [1] came to 25 mg/L (≈ 46.4 µM). As for `COc1ccc2cc(-c3cn(CC(=O)N4c5ccccc5Sc5ccc(C(F)(F)F)cc54)nn3)ccc2c1`, the MIC in series [1] is 25 mg/L (≈ 46.9 µM). For the compound `O=C(Cn1cc(-c2cc3ccccc3c3ccccc23)nn1)N1c2ccccc2Sc2ccc(C(F)(F)F)cc21`, the MIC in series [1] was determined as 12.5 mg/L (≈ 22.6 µM). As to `CCCCc1cn(CC(=O)N2c3ccccc3Sc3ccc(C(F)(F)F)cc32)nn1`, the MIC in series [1] was found to be 25 mg/L (≈ 57.8 µM). For the compound `CCCCCc1cn(CC(=O)N2c3ccccc3Sc3ccc(C(F)(F)F)cc32)nn1`, the MIC in series [1] came out at 12.5 mg/L (≈ 28 µM). As for `CC[C@@H](CO)NCCN[C@@H](CC)CO` [ETHAMBUTOL], the MIC in series [1] stood at 3.13 mg/L (≈ 15.3 µM). Same read-out and setting: in the case of `NNC(=O)c1ccncc1` [ISONIAZID] it was 0.1 mg/L (≈ 0.729 µM). Take `NC(=O)c1cnccn1` [PYRAZINAMIDE]: the MIC in series [1] amounted to 50 mg/L (≈ 406 µM).

The term MIC denotes the lowest concentration found to suppress growth.
